# Source: paper PMC12350853 (Discover Nano, 2025)
# “Also recorded” adds a separate entry of the source.
# Assays:
# [1] = tested on: heart; assay: Heart histopathology and semi-quantitative damage score; type: in vivo, rat; conditions: for heart histopathological findings: H&E
# Outline: (§1)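 Fifty male adult Wistar rats were split into five groups (23–24 °C, 12 h light/dark). Test compound, free or loaded in Fe–Co MOF, was given at 0.4 or 0.8 mg/kg i.v., ten injections at 72 h intervals. Rats were euthanised with pentobarbital sodium 200 mg/kg. H&E sections were scored 1 (normal) to 4 (severe) against organ-specific lesion criteria, blinded, by two specialists.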
# [2] = cited from earlier work
# [3] = tested on: kidney; assay: Kidney histopathology and semi-quantitative damage score; type: in vivo, rat; conditions: for kidney histopathological findings: Masson trichrome
# Outline: as §1
# [4] = tested on: testis; assay: Testis histopathology and semi-quantitative damage score; type: in vivo, rat; conditions: for Testis damage score (TDS): scale 1 normal to 4 severe, mean ± SD
# Outline: as §1
# [5] = tested on: male adult Wistar rats; assay: Serum biochemical parameters after repeated intravenous injection; type: in vivo, rat; conditions: ten injections at 72-hour intervals, vs control
# Outline: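 Male adult Wistar rats (five groups, ten per group) received free or Fe–Co MOF-loaded test compound i.v. at 0.4 or 0.8 mg/kg, ten injections every 72 h. Retro-orbital blood was centrifuged immediately at 5,000 rpm for 10 min. AST, ALT, BUN and creatinine were run on an autoanalyzer with commercial kits. Results are mean ± SD, tested by ANOVA with post hoc comparison against control.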
# [6] = tested on: liver; assay: Liver MDA level; type: in vivo, rat; conditions: dose not given
# Outline: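 After ten i.v. injections 72 h apart of free or Fe–Co MOF-loaded test compound (0.4 or 0.8 mg/kg) in male Wistar rats, liver malondialdehyde was measured by a modified literature method. Assays were repeated three times. Results are mean ± SD, compared by ANOVA with post hoc test.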
# [7] = tested on: liver; assay: Liver histopathology and semi-quantitative damage score; type: in vivo, rat
# Outline: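 Male Wistar rats received free or Fe–Co MOF-loaded test compound at 0.4 or 0.8 mg/kg i.v., ten doses 72 h apart. Fixed liver was ethanol-dehydrated, xylene-cleared, paraffin-embedded, microtome-sectioned and H&E-stained. Two specialists scored blindly on a 1–4 scale, and also rated pyknotic nuclei, inflammatory infiltration, bleeding and necrosis each 0–3. Results are mean ± SD.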
# [8] = 0.4 mg/kg i.v., scale 1 normal to 4 severe, mean ± SD
compound,measurement,setting,value
"CC(C)C[C@H](NC(=O)[C@H](CCc1ccccc1)NC(=O)CN1CCOCC1)C(=O)N[C@@H](Cc1ccccc1)C(=O)N[C@@H](CC(C)C)C(=O)[C@@]1(C)CO1 [CFZ, Carfilzomib]",heart histopathological findings,[1]; 0.4 mg/kg i.v.,mild inflammatory cell infiltration
same,Heart damage score (HDS),[1]; [8],1.25 ± 0.46
same,heart histopathological findings,"[1]; 0.8 mg/kg i.v., listed as free Carfilzomib","inflammatory cell infiltration, bleeding, and necrosis; also recorded: severe necrosis"
same,cardiotoxicity by histopathological data,[1]; overall statement,severe cardiotoxicity
same,half-life,[2],~ 30 min
same,kidney histopathological findings,[3]; 0.4 mg/kg i.v.,normal proximal and distal tubules with normal-sized nuclei
same,Renal damage score (RDS),[3]; [8],1.5 ± 0.75
same,kidney histopathological findings,[3]; 0.8 mg/kg i.v.,glomerulosclerosis characterized by swollen lining epithelium and narrowing of the proximal tubule lumen
same,testis histopathological findings,[4]; 0.4 mg/kg i.v.,"no evidence of inflammation, necrosis, or cellular infiltrates"
same,Testis damage score (TDS),[4]; 0.4 mg/kg i.v.,1.2 ± 0.4
same,testis histopathological findings,[4]; 0.8 mg/kg i.v.,multinucleated giant Sertoli cells
same,Testis damage score (TDS),[4]; 0.8 mg/kg i.v.,1.42 ± 0.53
same,serum creatinine levels,[5]; 0.4 mg/kg i.v.,elevation was not observed
same,ALT levels,[5]; 0.8 mg/kg i.v.,significantly increased
same,serum AST levels,[5]; 0.8 mg/kg i.v.,Significant elevation
same,serum BUN levels,[5]; 0.8 mg/kg i.v.,no significant effect
same,serum creatinine levels,[5]; 0.8 mg/kg i.v.,higher serum creatinine levels
same,liver lipid peroxidation,[6],significant increase
same,liver histopathological findings,[7]; 0.4 mg/kg i.v.,normal liver appearance
same,Liver damage score (LDS),[7]; [8],1.6 ± 0.51
same,liver histopathological findings,[7]; 0.8 mg/kg i.v.,"necrosis, inflammatory cell accumulation, and disarray of hepatic cords"
